Data reported in ChEMBL document CHEMBL1136151, “Suzuki cross-coupling approaches to the synthesis of bioactive 3-substituted and 5-substituted-4-methoxy-6-methyl-2-pyrones” (Bioorg Med Chem Lett, 2003).

Key:
Format in all cases: functional
[1] = system: Bacillus subtilis; experiment: Antimicrobial activity against Bacillus subtilis was determined after 96 hours of incubation
How it was run: (§1)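 Disk diffusion: cellulose disks loaded with test compound and placed on bacterial plates, with an EtOH control disk. Incubation 96 h. Read-out is the radius (mm) of the inhibition zone.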

[2] = system: Thanatephorus cucumeris; experiment: Percent growth of Rhizoctonia solani after 7 days of incubation; design: concentration or dose not given beside the values
How it was run: (§2)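 Fungal plate assay: pyrone dissolved in absolute EtOH at 10mg/mL and pipetted 2 cm offset from the centre of the plate containing the organism. EtOH alone served as control. Growth is recorded as percentage of the organism after 72 h and after 7 days of incubation.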

[3] = system: Schizosaccharomyces pombe; experiment: Antimicrobial activity against Schizosaccharomyces pombe was determined after 48 hours of incubation
How it was run: (§3)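 Disk diffusion on yeast plates: cellulose disks carrying test compound, with an EtOH control. Incubation 48 h. The inhibition zone radius is recorded in mm.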

[4] = system: Botrytis cinerea; experiment: Percent growth of Botrytis cinerea after 72 hours of incubation; design: concentration or dose not given beside the values; how it was run: as §2
[5] = system: Fusarium oxysporum; experiment: Percent growth of Fusarium oxysporum after 7 days of incubation; design: concentration or dose not given beside the values; how it was run: as §2
[6] = system: Globisporangium ultimum; experiment: Percent growth of Pythium ultimum after 72 hours of incubation; design: concentration or dose not given beside the values; how it was run: as §2
[7] = system: Thanatephorus cucumeris; experiment: Percent growth of Rhizoctonia solani after 72 hours of incubation; design: concentration or dose not given beside the values; how it was run: as §2
[8] = system: Fusarium oxysporum; experiment: Percent growth of Fusarium oxysporum after 72 hours of incubation; design: concentration or dose not given beside the values; how it was run: as §2
[9] = system: Aspergillus niger; experiment: Percent growth of Aspergillus niger after 7 days of incubation; design: concentration or dose not given beside the values; how it was run: as §2
[10] = system: Aspergillus niger; experiment: Percent growth of Aspergillus niger after 72 hours of incubation; design: concentration or dose not given beside the values; how it was run: as §2
[11] = system: Botrytis cinerea; experiment: Percent growth of Botrytis cinerea after 7 days of incubation; design: concentration or dose not given beside the values; how it was run: as §2
[12] = system: Staphylococcus aureus; experiment: Antimicrobial activity against Staphylococcus aureus was determined after 96 hours of incubation; how it was run: as §1
[13] = system: Escherichia coli; experiment: Antimicrobial activity against Escherichia coli was determined after 96 hours of incubation; how it was run: as §1
[14] = system: Globisporangium ultimum; experiment: Percent growth of Pythium ultimum after 7 days of incubation; design: concentration or dose not given beside the values; how it was run: as §2
[15] = system: Saccharomyces cerevisiae; experiment: Antimicrobial activity against Saccharomyces cerevisiae was determined after 48 hours of incubation; how it was run: as §3
[16] = system: Candida albicans; experiment: Antimicrobial activity against Candida albicans was determined after 48 hours of incubation; how it was run: as §3
[17] = system: Globisporangium mamillatum; experiment: Percent growth of Pythium mammillatum after 72 hours of incubation; design: concentration or dose not given beside the values; how it was run: as §2
[18] = system: Globisporangium mamillatum; experiment: Percent growth of Pythium mammillatum after 7 days of incubation; design: concentration or dose not given beside the values; how it was run: as §2

COc1cc(C)oc(=O)c1-c1ccc(C)cc1
Activity [1]: 16 mm | Growth [2]: 100% | Activity [3]: 0 mm | Growth [4]: 58% | Growth [5]: 60% | Growth [6]: 100% | Growth [7]: 55% | Growth [8]: 11% | Growth [9]: 100% | Growth [10]: >95% | Growth [11]: 100% | Activity [12]: 0 mm | Activity [13]: 20 mm | Growth [14]: 100% | Activity [15]: 0 mm | Activity [16]: 0 mm

COc1cc(C)oc(=O)c1-c1ccc(C=O)cc1
Activity [1]: 6 mm | Growth [2]: 100% | Activity [3]: 0 mm | Growth [4]: 65% | Growth [5]: 60% | Growth [6]: 100% | Growth [7]: 79% | Growth [8]: 11% | Growth [9]: >95% | Growth [10]: 83% | Growth [11]: 100% | Activity [12]: 0 mm | Activity [13]: 6 mm | Growth [14]: 100% | Activity [15]: 0 mm | Activity [16]: 0 mm

CCC/C=C/c1cc(C)oc(=O)c1
Activity [1]: 16 mm | Growth [2]: 100% | Activity [3]: 28 mm | Growth [4]: 47% | Growth [5]: 45% | Growth [6]: 100% | Growth [7]: 49% | Growth [8]: 5% | Growth [9]: 100% | Growth [10]: >95% | Growth [11]: 100% | Activity [12]: 20 mm | Activity [13]: 19 mm | Growth [14]: 100% | Activity [15]: 0 mm | Activity [16]: 16 mm

COc1ccc(-c2c(OC)cc(C)oc2=O)cc1
Activity [1]: 0 mm | Growth [2]: 100% | Activity [3]: 0 mm | Growth [4]: 62% | Growth [5]: 60% | Growth [6]: 100% | Growth [7]: 81% | Growth [8]: 7% | Growth [9]: 82% | Growth [10]: 70% | Growth [11]: 100% | Activity [12]: 0 mm | Activity [13]: 0 mm | Growth [14]: 100% | Activity [15]: 0 mm | Activity [16]: 0 mm

COc1cc(=O)oc(C)c1-c1ccccc1
Activity [1]: 6 mm | Growth [2]: 100% | Activity [3]: 0 mm | Growth [4]: 47% | Growth [5]: 51% | Growth [7]: 67% | Growth [8]: 12% | Growth [9]: >90% | Growth [10]: 71% | Growth [11]: 100% | Activity [12]: 0 mm | Activity [13]: 6 mm | Activity [15]: 0 mm | Activity [16]: 0 mm

CCCCC/C=C/c1c(OC)cc(=O)oc1C
Activity [1]: 19 mm | Growth [2]: 100% | Activity [3]: 26 mm | Growth [4]: 12% | Growth [5]: 24% | Growth [6]: 100% | Growth [7]: 33% | Growth [8]: 7% | Growth [9]: 95% | Growth [10]: 82% | Growth [11]: 100% | Activity [12]: 16 mm | Growth [17]: 24% | Activity [13]: 20 mm | Growth [18]: 94% | Growth [14]: 100% | Activity [15]: 12 mm | Activity [16]: 12 mm

COc1cc(C)oc(=O)c1-c1ccc(Cl)cc1
Activity [1]: 17 mm | Growth [2]: 100% | Activity [3]: 0 mm | Growth [4]: 58% | Growth [5]: 60% | Growth [6]: 100% | Growth [7]: 51% | Growth [8]: 8% | Growth [9]: 95% | Growth [10]: >95% | Growth [11]: 100% | Activity [12]: 0 mm | Activity [13]: 18 mm | Growth [14]: 100% | Activity [15]: 30 mm | Activity [16]: 0 mm

Cc1cc(/C=C/c2ccccc2)cc(=O)o1
Activity [1]: 18 mm | Growth [2]: 100% | Activity [3]: 18 mm | Growth [4]: 59% | Growth [6]: 100% | Growth [7]: 47% | Growth [9]: 100% | Growth [10]: 100% | Growth [11]: 100% | Activity [12]: 0 mm | Activity [13]: 17 mm | Growth [14]: 100% | Activity [15]: 0 mm | Activity [16]: 0 mm

COc1cc(=O)oc(C)c1/C=C/c1ccccc1
Activity [1]: 6 mm | Growth [2]: 100% | Activity [3]: 0 mm | Growth [4]: 47% | Growth [5]: 51% | Growth [7]: 67% | Growth [8]: 12% | Growth [9]: 90% | Growth [10]: 71% | Growth [11]: 100% | Activity [12]: 0 mm | Activity [13]: 6 mm | Activity [15]: 0 mm | Activity [16]: 0 mm

COc1ccc(-c2c(OC)cc(=O)oc2C)cc1
Activity [1]: 14 mm | Growth [2]: 100% | Activity [3]: 18 mm | Growth [4]: 53% | Growth [5]: 61% | Growth [7]: 69% | Growth [8]: 11% | Growth [9]: 90% | Growth [10]: 85% | Growth [11]: 100% | Activity [12]: 13 mm | Activity [13]: 5 mm | Activity [15]: 0 mm | Activity [16]: 11 mm

COc1cc(C)oc(=O)c1-c1cccc([N+](=O)[O-])c1
Activity [1]: 6 mm | Growth [2]: 100% | Activity [3]: 0 mm | Growth [5]: 60% | Growth [6]: 100% | Growth [8]: 12% | Growth [9]: 100% | Growth [10]: 100% | Growth [11]: 100% | Activity [12]: 0 mm | Activity [13]: 0 mm | Growth [14]: 100% | Activity [15]: 0 mm | Activity [16]: 0 mm

CCCCCC/C=C/c1cc(C)oc(=O)c1
Activity [1]: 18 mm | Growth [2]: 100% | Activity [3]: 29 mm | Growth [4]: 42% | Growth [5]: 30% | Growth [6]: 100% | Growth [7]: 44% | Growth [8]: 5% | Growth [9]: 94% | Growth [10]: 89% | Growth [11]: 100% | Activity [12]: 18 mm | Activity [13]: 20 mm | Growth [14]: 100% | Activity [15]: 0 mm | Activity [16]: 20 mm

COc1cc(C)oc(=O)c1-c1ccccc1
Activity [1]: 6 mm | Growth [2]: 100% | Activity [3]: 0 mm | Growth [4]: 63% | Growth [5]: 60% | Growth [6]: 100% | Growth [7]: 75% | Growth [8]: 7.4% | Growth [9]: 100% | Growth [10]: >95% | Growth [11]: 100% | Activity [12]: 0 mm | Activity [13]: 0 mm | Growth [14]: 100% | Activity [15]: 0 mm | Activity [16]: 0 mm

CCCC/C=C/c1c(OC)cc(C)oc1=O
Activity [1]: 19 mm | Growth [2]: 100% | Activity [3]: 0 mm | Growth [4]: 51% | Growth [5]: 48% | Growth [6]: 37% | Growth [7]: 43% | Growth [8]: 8% | Growth [9]: 91% | Growth [10]: 77% | Growth [11]: 100% | Activity [12]: 21 mm | Growth [17]: 35% | Activity [13]: 20 mm | Growth [18]: 100% | Growth [14]: 57% | Activity [15]: 0 mm | Activity [16]: 0 mm

COc1cc(C)oc(=O)c1/C=C/c1ccccc1
Activity [1]: 0 mm | Growth [2]: 100% | Activity [3]: 0 mm | Growth [4]: 58% | Growth [5]: 60% | Growth [6]: 100% | Growth [7]: 92% | Growth [8]: 11% | Growth [9]: 100% | Growth [10]: >95% | Growth [11]: 100% | Activity [12]: 0 mm | Activity [13]: 0 mm | Growth [14]: 100% | Activity [15]: 0 mm | Activity [16]: 0 mm
